Assay results reported in ChEMBL document CHEMBL1139931, “Synthesis and structure-activity relationships of novel pyrimido[1,2-b]indazoles as potential anticancer agents against A-549 cell lines” (2007).

The compounds below were run on A549 (assay: Anticancer activity against human A549 cells at 1 nM after 12 hrs). Settings: A549, 12 h.
Assay type: functional
Outline: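 A-549 cells seeded at 10,000 cells/well in 96-well plates, recovered overnight in 5% CO2, then exposed 12 h to compound at 1 nM/ml (in 1% DMSO in PBS). MTT added from a 5 mg/ml PBS stock, 5 h at 37 °C, medium removed, formazan dissolved in DMSO for 5 min at 37 °C. Growth inhibition read at 550 nm; duplicate runs.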

SMILES	inhibition at 0.001 µM
N#Cc1c(-c2ccccc2)cc(C(F)(F)F)c2c1nn1c(C(F)(F)F)cc(-c3ccccc3)nc21	16.2%
N#Cc1c(C(F)(F)F)cc(-c2ccccc2)c2c1nn1c(C(F)(F)F)cc(-c3ccccc3)nc21	8.9%
Cc1cc(-c2ccccc2)n2nc3c(C#N)c(C(F)(F)F)cc(-c4ccccc4)c3c2n1	4.8%
N#Cc1c(C(F)(F)F)cc(-c2ccccc2)c2c1nn1c(-c3ccccc3)cc(-c3ccccc3)nc21	5.96%
N#Cc1c(C(F)(F)F)cc(-c2ccccc2)c2c1nn1c(C(F)(F)F)cc(C(F)(F)F)nc21	10.2%
COc1cc([C@@H]2c3cc4c(cc3[C@@H](O[C@@H]3O[C@@H]5CO[C@@H](C)O[C@H]5[C@H](O)[C@H]3O)[C@H]3COC(=O)[C@H]23)OCO4)cc(OC)c1O [ETOPOSIDE]	1.15%
CCOC(=O)c1cnc2c3c(-c4ccccc4)cc(C(F)(F)F)c(C#N)c3nn2c1N	11%
CCOC(=O)c1cnc2c3c(C(F)(F)F)cc(-c4ccccc4)c(C#N)c3nn2c1N	10.7%
Cc1cc(-c2ccccc2)nc2c3c(C(F)(F)F)cc(-c4ccccc4)c(C#N)c3nn12	13.3%
Cc1cc(C(F)(F)F)n2nc3c(C#N)c(C(F)(F)F)cc(-c4ccccc4)c3c2n1	6.44%
Cc1cc(C)n2nc3c(C#N)c(-c4ccccc4)cc(C(F)(F)F)c3c2n1	3.74%
Cc1ccc(-c2cc(C(F)(F)F)n3nc4c(C#N)c(C(F)(F)F)cc(-c5ccccc5)c4c3n2)cc1	6.77%
CCOC(=O)c1cnc2c3c(-c4ccccc4)cc(C(F)(F)F)c(C#N)c3nn2c1O	8.24%
Cc1cc(=O)n2nc3c(C#N)c(C(F)(F)F)cc(-c4ccccc4)c3c2[nH]1	0.44%
N#Cc1c(-c2ccccc2)cc(C(F)(F)F)c2c1nn1c(C(F)(F)F)cc(C(F)(F)F)nc21	4.54%
